Laboratory results taken from ChEMBL document CHEMBL4007404, “Identification of High-Potency Human TLR8 and Dual TLR7/TLR8 Agonists in Pyrimidine-2,4-diamines” (J Med Chem, 2017).
The source made the active and inactive calls. The rule behind the calls is not given here.

What was measured:
[1] = target: T1, Toll-like receptor 7 (Homo sapiens) (UniProt Q9NYK1); experiment: Agonist activity at TLR7 in human PBMC assessed as induction of IFN-alpha production after 16 hrs by multiplexed immunoassay
T1 sequence (whole entry): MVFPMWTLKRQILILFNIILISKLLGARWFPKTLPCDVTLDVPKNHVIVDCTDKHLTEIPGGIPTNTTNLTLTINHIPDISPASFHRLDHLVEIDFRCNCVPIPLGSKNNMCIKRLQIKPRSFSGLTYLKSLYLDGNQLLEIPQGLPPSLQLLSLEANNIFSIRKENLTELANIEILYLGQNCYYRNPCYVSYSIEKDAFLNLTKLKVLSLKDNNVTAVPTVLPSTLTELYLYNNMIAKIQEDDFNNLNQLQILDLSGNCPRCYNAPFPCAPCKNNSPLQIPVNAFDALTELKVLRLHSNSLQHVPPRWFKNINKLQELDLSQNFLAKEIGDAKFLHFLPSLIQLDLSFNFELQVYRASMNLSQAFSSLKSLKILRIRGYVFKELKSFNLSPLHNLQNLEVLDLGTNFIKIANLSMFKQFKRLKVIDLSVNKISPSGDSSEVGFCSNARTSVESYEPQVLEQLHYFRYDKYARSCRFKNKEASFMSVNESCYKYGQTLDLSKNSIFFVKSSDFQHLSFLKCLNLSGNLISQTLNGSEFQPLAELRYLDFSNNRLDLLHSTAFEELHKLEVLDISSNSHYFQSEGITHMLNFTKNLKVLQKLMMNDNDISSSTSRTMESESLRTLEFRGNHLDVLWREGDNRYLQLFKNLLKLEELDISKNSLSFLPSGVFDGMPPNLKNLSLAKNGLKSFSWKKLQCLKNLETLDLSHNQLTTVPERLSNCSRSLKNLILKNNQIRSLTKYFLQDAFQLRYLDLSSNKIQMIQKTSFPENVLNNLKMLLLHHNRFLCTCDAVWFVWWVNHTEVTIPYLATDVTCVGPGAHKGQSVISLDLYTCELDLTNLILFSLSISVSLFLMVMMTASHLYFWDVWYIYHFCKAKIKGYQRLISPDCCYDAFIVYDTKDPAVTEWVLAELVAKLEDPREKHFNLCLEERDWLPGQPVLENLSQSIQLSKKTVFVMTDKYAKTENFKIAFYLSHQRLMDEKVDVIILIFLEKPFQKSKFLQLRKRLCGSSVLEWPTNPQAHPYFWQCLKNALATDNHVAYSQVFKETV
In short: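 Fresh human PBMCs were isolated from venous blood in cell preparation tubes. They were stimulated at 10^5 cells per well for 16 h with graded compound concentrations. Supernatants were taken off by centrifugation and assayed in duplicate on a 41-analyte magnetic bead cytokine/chemokine multiplex panel. Panel analytes include IFN-α2, IFN-γ, IL-12 (p40) and TNF-α.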

[2] = target: T1, Toll-like receptor 7 (Homo sapiens); experiment: Agonist activity at TLR7 in human whole blood assessed as induction of IFN-alpha/beta by measuring increase in secreted alkaline phosphatase level pretreated for 24 hrs followed by HEK-IFN-alpha/beta reporter cell addition after 24 hrs by spectrophotometric method
In short: (§1)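 Heparinized human whole blood, diluted 1:2 in RPMI with 10% FBS, was incubated with serial compound dilutions at 37°C for 24 h. Supernatant was moved by liquid handler onto HEK-IFNα/β, HEK-IFNγ or HEK-TNFα/IL-1β reporter cells (1x10⁶ cells/mL, DMEM with 10% FBS) for 24 h at 37°C. Plates were washed and given detection medium for 16 h, then sAP read at 620 nm. Calibration used serum spiked with IFN-α, IFN-γ or TNF-α.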

[3] = target: T2, Toll-like receptor 8 (Homo sapiens) (UniProt Q9NR97); experiment: Agonist activity at TLR8 in human whole blood assessed as induction of IFN-gamma by measuring increase in secreted alkaline phosphatase level pretreated for 24 hrs followed by HEK-IFN-gamma reporter cell addition after 24 hrs by spectrophotometric method; in short: as §1
T2 sequence (whole entry): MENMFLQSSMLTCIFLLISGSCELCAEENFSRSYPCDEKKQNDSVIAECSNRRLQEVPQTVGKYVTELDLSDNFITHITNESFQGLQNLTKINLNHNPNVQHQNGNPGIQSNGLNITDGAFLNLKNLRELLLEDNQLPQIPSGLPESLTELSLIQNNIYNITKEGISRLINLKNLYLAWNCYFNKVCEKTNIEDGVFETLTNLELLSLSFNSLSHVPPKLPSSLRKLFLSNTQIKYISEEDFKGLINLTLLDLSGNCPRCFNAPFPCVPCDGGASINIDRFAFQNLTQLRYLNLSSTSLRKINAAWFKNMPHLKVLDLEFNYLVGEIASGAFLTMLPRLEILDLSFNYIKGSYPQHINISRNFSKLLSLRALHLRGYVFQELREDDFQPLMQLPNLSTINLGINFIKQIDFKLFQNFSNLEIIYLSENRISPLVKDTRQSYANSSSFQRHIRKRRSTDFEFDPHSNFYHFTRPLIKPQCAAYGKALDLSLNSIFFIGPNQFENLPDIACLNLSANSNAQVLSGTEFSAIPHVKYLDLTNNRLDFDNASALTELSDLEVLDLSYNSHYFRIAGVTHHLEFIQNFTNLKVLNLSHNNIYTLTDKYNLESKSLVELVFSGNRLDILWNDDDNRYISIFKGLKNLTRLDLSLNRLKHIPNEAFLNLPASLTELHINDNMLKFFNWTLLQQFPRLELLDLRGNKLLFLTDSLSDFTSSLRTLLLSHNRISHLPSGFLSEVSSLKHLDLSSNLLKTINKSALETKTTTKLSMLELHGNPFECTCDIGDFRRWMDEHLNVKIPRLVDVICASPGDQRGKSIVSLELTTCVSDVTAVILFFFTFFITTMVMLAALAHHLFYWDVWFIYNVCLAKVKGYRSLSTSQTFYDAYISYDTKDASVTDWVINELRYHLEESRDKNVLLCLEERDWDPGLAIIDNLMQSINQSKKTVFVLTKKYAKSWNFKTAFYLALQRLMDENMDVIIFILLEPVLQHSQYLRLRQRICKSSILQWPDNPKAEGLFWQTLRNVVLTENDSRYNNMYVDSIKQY

[4] = target: T2, Toll-like receptor 8 (Homo sapiens); experiment: Agonist activity at TLR8 in human whole blood assessed as induction of TNF-alpha/IL-1beta by measuring increase in secreted alkaline phosphatase level pretreated for 24 hrs followed by HEK-TNF-alpha/IL-1beta reporter cell addition after 24 hrs by spectrophotometric method; in short: as §1
[5] = target: T2, Toll-like receptor 8 (Homo sapiens); experiment: Agonist activity at TLR8 in human CD141 positive conventional dendritic cells assessed as upregulation of CD80 expression after 16 hrs by efluor 780 dye based flow cytometry
In short: (§2)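 Human PBMCs were incubated with serial compound dilutions at 37 °C for 16 h, with DMSO controls. Cells were stained with eFluor780 viability dye, then lineage and DC antibodies plus CD80 PE, and fixed. 250,000 gated events were acquired. pDCs were gated as Live Lin⁻ CD123⁺ CD303⁺ CD304⁺ HLA-DR⁺. cDCs were gated as Lin⁻ CD1c⁺ CD141⁻ CD11c⁺ HLA-DR⁺ or Lin⁻ CD141⁺ CD1c⁻ HLA-DR⁺. Median fluorescence intensity was quantified.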

[6] = target: T1, Toll-like receptor 7 (Homo sapiens); experiment: Agonist activity at TLR7 in human plasmacytoid dendritic cells assessed as upregulation of CD80 expression after 16 hrs by efluor 780 dye based flow cytometry; in short: as §2

| Activity [1] | Activity [2] | Activity [3] | Activity [4] | Activity [5] | Activity [6] | SMILES |
| --- | --- | --- | --- | --- | --- | --- |
| Active | – | – | – | – | – | CCCCNc1nc(N)nc(C)c1CCCn1c(C)nc2ccccc21 |
| – | Active | Active | Active | Active | Active | CCCCNc1nc(N)nc(C)c1CCCN1CCOCC1 |
| Active | – | – | – | – | – | CCCCNc1nc(N)nc(C)c1CCCc1ccccc1 |
